The source made the active and inactive calls. The calls are words filed in the database; no cut-off is given here.
How the values were obtained:
MCF7 [1] = experiment: Selectivity index, ratio of IC50 for human fibroblast to IC50 for human MCF7 cells
How it was run: (§1)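 The selectivity index was calculated as the IC50 on human fibroblasts divided by the IC50 on the corresponding tumor cell line.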

HCT-8 [2] = experiment: Selectivity index, ratio of IC50 for human fibroblast to IC50 for human HCT8 cells; how it was run: as §1
HT-29 [3] = experiment: Selectivity index, ratio of IC50 for human fibroblast to IC50 for human HT-29 cells; how it was run: as §1
DLD-1 [4] = experiment: Cytotoxicity against human DLD1 cells after 96 hrs by SRB assay; type: functional, cell-based; settings: DLD-1, 96 h
[5] = Cytotoxicity against human fibroblast after 96 hrs by SRB assay; type: cell-based
HCT-116 [6] = experiment: Cytotoxicity against human HCT116 cells after 96 hrs by SRB assay; type: functional, cell-based; settings: HCT-116, 96 h
A549 [7] = experiment: Cytotoxicity against human A549 cells after 96 hrs by SRB assay; type: functional, cell-based; settings: A549, 96 h
SW480 [8] = experiment: Cytotoxicity against human SW480 cells after 96 hrs by SRB assay; type: functional, cell-based; settings: SW480, 96 h
MCF7 [9] = experiment: Cytotoxicity against human MCF7 cells after 96 hrs by SRB assay; type: functional, cell-based; settings: MCF7, 96 h
[10] = Cytotoxicity against human Liposarcoma cells after 96 hrs by SRB assay; type: functional, cell-based
[11] = Cytotoxicity against human A253 cells after 96 hrs by SRB assay; type: functional, cell-based; settings: A253, 96 h
[12] = Cytotoxicity against human 518A2 cells after 96 hrs by SRB assay; type: functional, cell-based; settings: 518A2, 96 h
A-431 [13] = experiment: Cytotoxicity against human A431 cells after 96 hrs by SRB assay; type: functional, cell-based; settings: A-431, 96 h
A2780 [14] = experiment: Selectivity index, ratio of IC50 for human fibroblast to IC50 for human A2780 cells; how it was run: as §1
A2780 [15] = experiment: Cytotoxicity against human A2780 cells after 96 hrs by SRB assay; type: functional, cell-based; settings: A2780, 96 h
DLD-1 [16] = experiment: Selectivity index, ratio of IC50 for human fibroblast to IC50 for human DLD1 cells; how it was run: as §1
SW480 [17] = experiment: Selectivity index, ratio of IC50 for human fibroblast to IC50 for human SW480 cells; how it was run: as §1
HCT-8 [18] = experiment: Cytotoxicity against human HCT8 cells after 96 hrs by SRB assay; type: functional, cell-based; settings: HCT-8, 96 h
[19] = Selectivity index, ratio of IC50 for human fibroblast to IC50 for human A253 cells; how it was run: as §1
A-431 [20] = experiment: Selectivity index, ratio of IC50 for human fibroblast to IC50 for human A431 cells; how it was run: as §1
A549 [21] = experiment: Selectivity index, ratio of IC50 for human fibroblast to IC50 for human A549 cells; how it was run: as §1
FaDu [22] = experiment: Selectivity index, ratio of IC50 for human fibroblast to IC50 for human FADU cells; how it was run: as §1
[23] = Selectivity index, ratio of IC50 for human fibroblast to IC50 for human 518A2 cells; how it was run: as §1
[24] = Selectivity index, ratio of IC50 for human fibroblast to IC50 for human Liposarcoma cells; how it was run: as §1
8505C [25] = experiment: Cytotoxicity against human 8505C cells after 96 hrs by SRB assay; type: functional, cell-based
SW-1736 = experiment: Cytotoxicity against human SW1736 cells after 96 hrs by SRB assay; type: functional, cell-based; settings: SW-1736, 96 h
[26] = Selectivity index, ratio of IC50 for human fibroblast to IC50 for human SW1736 cells; how it was run: as §1
8505C [27] = experiment: Selectivity index, ratio of IC50 for human fibroblast to IC50 for human 8505C cells; how it was run: as §1
HT-29 [28] = experiment: Cytotoxicity against human HT-29 cells after 96 hrs by SRB assay; type: functional, cell-based; settings: HT-29, 96 h
FaDu [29] = experiment: Cytotoxicity against human FADU cells after 96 hrs by SRB assay; type: functional, cell-based
HCT-116 [30] = experiment: Selectivity index, ratio of IC50 for human fibroblast to IC50 for human HCT116 cells; how it was run: as §1
A549 [31] = experiment: Induction of apoptosis in human A549 cells assessed as caspase3/7 activation at equitoxic IC90 after 6 hrs; type: functional, cell-based

Compound | IC50 (DLD-1 [4]) [µM] | IC50 (HCT-116 [6]) [µM] | IC50 (A549 [7]) [µM] | IC50 (SW480 [8]) [µM] | IC50 (MCF7 [9]) [µM] | IC50 [10] [µM] | IC50 [11] [µM] | IC50 [12] [µM] | IC50 (A-431 [13]) [µM] | IC50 (A2780 [15]) [µM] | IC50 (HCT-8 [18]) [µM] | IC50 (8505C [25]) [µM] | IC50 (SW-1736) [µM] | IC50 (HT-29 [28]) [µM] | IC50 (FaDu [29]) [µM] | other results
C=C(C)[C@@H]1CC[C@]2(C(=O)O)CC[C@]3(C)[C@H](CC[C@@H]4[C@@]5(C)CC[C@H](O)C(C)(C)[C@@H]5CC[C@]43C)[C@@H]12 [BETULINIC ACID] | 11.9 | 10.8 | 11.1 | 6.48 | 12.3 | 12.1 | 9.18 | 8.13 | 12.6 | 11.1 | 13.1 | 7.26 | 13.1 | 13.9 | 10.2 | Ratio IC50 (MCF7 [1]): 1.7; Ratio IC50 (HCT-8 [2]): 1.59; Ratio IC50 (HT-29 [3]): 1.49; IC50 [5]: 20.8 µM; Ratio IC50 (A2780 [14]): 1.88; Ratio IC50 (DLD-1 [16]): 1.75; Ratio IC50 (SW480 [17]): 3.21; Ratio IC50 [19]: 2.27; Ratio IC50 (A-431 [20]): 1.65; Ratio IC50 (A549 [21]): 1.87; Ratio IC50 (FaDu [22]): 2.04; Ratio IC50 [23]: 2.56; Ratio IC50 [24]: 1.72; Ratio IC50 [26]: 1.59; Ratio IC50 (8505C [27]): 2.87; Ratio IC50 (HCT-116 [30]): 1.93
C=C(C)[C@@H]1CC[C@]2(C(=O)OC)CC[C@]3(C)[C@H](CC[C@@H]4[C@@]5(C)CC[C@H](O)C(C)(C)[C@@H]5CC[C@]43C)[C@@H]12 [METHYL BETULINATE] | 45.9 | 20.5 | 20.6 | 17.9 | 24.4 | 23.3 | 18.5 | 28.8 | 27 | 29.3 | 17.2 | 23.7 | 32.1 | 30.7 | 20.3 | 
C=C(C)[C@@H]1CC[C@]2(COC(C)=O)CC[C@]3(C)[C@H](CC[C@@H]4[C@@]5(C)CC[C@H](OC(=O)Nc6ccccc6)C(C)(C)[C@@H]5CC[C@]43C)[C@@H]12 | > 100 | > 100 | > 100 | > 100 | > 100 | > 100 | > 100 | > 100 | > 100 | 84.2 | > 100 | > 100 | > 100 | 76.4 | > 100 | 
C=C(C)[C@@H]1CC[C@]2(COC(C)=O)CC[C@]3(C)[C@H](CC[C@@H]4[C@@]5(C)CC[C@H](O)C(C)(C)[C@@H]5CC[C@]43C)[C@@H]12 | 13.1 | 10.7 | 14.4 | 13.7 | 11.4 | 15.5 | 12.9 | 15.8 | 12.2 | 11.7 | 18 | 14.7 | 12 | 11 | 14 | 
C=C(C)[C@@H]1CC[C@]2(COC(=O)Nc3ccccc3)CC[C@]3(C)[C@H](CC[C@@H]4[C@@]5(C)CC[C@H](OC(=O)Nc6ccccc6)C(C)(C)[C@@H]5CC[C@]43C)[C@@H]12 [BIS(PHENYLCARBAMATE)BETULIN] | > 100 | > 100 | > 100 | > 100 | > 100 | > 100 | > 100 | > 100 | > 100 | 80.6 | > 100 | > 100 | > 100 | 69.2 | > 100 | 
C=C(C)[C@@H]1CC[C@]2(C(=O)OC)CC[C@]3(C)[C@H](CC[C@@H]4[C@@]5(C)CC[C@H](OC(=O)Nc6ccccc6)C(C)(C)[C@@H]5CC[C@]43C)[C@@H]12 | > 100 | > 100 | > 100 | > 100 | > 100 | > 100 | > 100 | > 100 | 91.5 | 69.5 | > 100 | > 100 | > 100 | 69 | > 100 | 
C=C(C)[C@@H]1CC[C@]2(C(=O)O)CC[C@]3(C)[C@H](CC[C@@H]4[C@@]5(C)CC[C@H](OC(=O)NCC)C(C)(C)[C@@H]5CC[C@]43C)[C@@H]12 | 17 | 15.2 | 5.55 | 16.6 | 17.4 | 17.9 | 17.3 | 17.8 | 15.2 | 7.41 | 16.7 | 17.6 | 5.24 | 16.7 | 13.8 | Activity (A549 [31]): Active
C=C(C)[C@@H]1CC[C@]2(C(=O)OC)CC[C@]3(C)[C@H](CC[C@@H]4[C@@]5(C)CC[C@H](OC(=O)NCC)C(C)(C)[C@@H]5CC[C@]43C)[C@@H]12 | 18.9 | 13.5 | 2.32 | 6.67 | 7.03 | 6.85 | 16.7 | 16.7 | 14.8 | 8.35 | 15 | 7.22 | 2.35 | 7.22 | 5.53 | 
C=C(C)[C@@H]1CC[C@]2(C(=O)O)CC[C@]3(C)[C@H](CC[C@@H]4[C@@]5(C)CC[C@H](OC(=O)Nc6ccccc6)C(C)(C)[C@@H]5CC[C@]43C)[C@@H]12 | 26.3 | 21.4 | 22.4 | 41.1 | 47.9 | 51.9 | 34.7 | 51.5 | 26.7 | 24.8 | 25.2 | 39.6 | 18.8 | 31.6 | 24.2 | 

From ChEMBL document CHEMBL1155488, “Carbamate derivatives of betulinic acid and betulin with selective cytotoxic activity” (Bioorg Med Chem Lett, 2010)
